MEKK2mut PB1 HTS = MEK5 binding signal on mutant MEKK2 PB1, primary screen, biochemical, multiplex bead flow cytometry, Alexa488-MEK5; Alexa488-MEK5 binding to MEKK2 mutant; percent response, % at 10 µM; 290,000 compounds, 0.35% hits; AID 1530, 2009; in the data active = percent response above about 24%, passing the limit was not always enough
MEKK3 PB1 HTS = modulators of MEKK3-MEK5 PB1 binding, primary screen, biochemical, wildtype MEKK3, multiplex bead flow cytometry, Alexa488-MEK5 | Mitogen-activated protein kinase kinase kinase 3 (Homo sapiens), Q99759 | bead-based flow cytometry, Alexa488-MEK5 binding to MEKK3; actives lie on both sides; 0 = blocked by unlabeled MEK5, 100 = vehicle | binding response (% of control), % at 10 µM | 290,000 compounds, 1.4% hits;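 active = binding response more than 3 SD above or below the average of its plate-row segment, actives on both sides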;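 note: Alexa488 bead fluorescence after subtracting the streptavidin-only scavenger bead signal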
Target sequence (Q99759 whole entry, looked up): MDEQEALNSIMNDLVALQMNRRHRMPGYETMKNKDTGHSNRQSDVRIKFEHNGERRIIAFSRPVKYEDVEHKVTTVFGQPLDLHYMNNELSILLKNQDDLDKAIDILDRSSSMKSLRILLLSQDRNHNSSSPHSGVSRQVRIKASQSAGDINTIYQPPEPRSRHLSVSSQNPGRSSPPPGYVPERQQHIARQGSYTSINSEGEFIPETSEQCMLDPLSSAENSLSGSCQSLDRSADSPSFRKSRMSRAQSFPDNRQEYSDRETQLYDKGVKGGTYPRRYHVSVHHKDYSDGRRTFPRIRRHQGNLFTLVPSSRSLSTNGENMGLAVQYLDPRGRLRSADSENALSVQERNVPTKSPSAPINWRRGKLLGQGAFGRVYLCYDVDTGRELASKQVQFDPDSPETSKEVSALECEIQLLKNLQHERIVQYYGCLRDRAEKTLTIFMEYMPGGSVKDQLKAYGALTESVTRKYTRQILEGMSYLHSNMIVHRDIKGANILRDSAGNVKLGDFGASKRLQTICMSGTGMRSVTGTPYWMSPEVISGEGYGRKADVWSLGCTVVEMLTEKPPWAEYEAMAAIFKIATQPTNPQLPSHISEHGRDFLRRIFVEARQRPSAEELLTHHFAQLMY
UBC13 polyUb = UBC13 polyubiquitin chain formation inhibitors, primary screen, biochemical, TR-FRET, uHTS; 330,000 compounds, 0.47% hits; inhibition, % at 20 µM; in the data active = inhibition above about 45%, passing the limit was not always enough
Target sequence (P61088 whole entry, looked up): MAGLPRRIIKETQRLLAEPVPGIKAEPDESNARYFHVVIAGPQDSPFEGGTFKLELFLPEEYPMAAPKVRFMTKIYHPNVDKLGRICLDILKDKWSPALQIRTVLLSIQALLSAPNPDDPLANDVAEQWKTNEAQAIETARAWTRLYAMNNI
MEKK2 WT-MEK5 = modulators of MEK5 binding to wildtype MEKK2, primary screen, biochemical, multiplex bead flow cytometry, Alexa488-MEK5; 290,000 compounds, 1.1% hits; binding response (% of control), % at 10 µM; Alexa488-MEK5 binding to MEKK2 WT; actives lie on both sides; in the data active = binding response below about 67% or above about 130%
Apaf-1 inh = inhibitors of human Apaf-1 apoptosome, primary screen, biochemical, DEVD-Rh110 fluorescence, uHTS; reconstituted apoptosome caspase-3 activity; AID 489030, 2010; inhibition, % at 20 µM; 330,000 compounds, 0.71% hits; active = inhibition of at least 40% at 20 µM;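 note: plate controls were DMSO wells for no effect and DEVD-CHO caspase inhibitor wells for full effect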
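Material: reconstituted apoptosome with Apaf-1, cytochrome c, caspase-9, procaspase-3, dATP / Buffer or medium: pH 7.5 Hepes buffer with CHAPS, BSA, DTT / Also added: cytochrome c with DEVD-Rh110 / Schedule: compound with Apaf-1, dATP, procaspase-3 30 min, then 50 min reaction, room temperature / Technique: rhodamine 110 fluorescence at Ex 480/Em 540 nm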
MEKK2wt confirm = modulators of MEK5 binding to wildtype MEKK2, confirmation, biochemical, single concentration, multiplex bead flow cytometry. shares compounds with MEKK3 PB1 HTS. Alexa488-MEK5 binding to MEKK2 WT; actives lie on both sides. binding response (% of control), % at 10 µM. 5,900 compounds, 2.4% hits. AID 1892, 2009; in the data active = binding response below about 16% or above about 210%; inactive = in between
MEKK2mut-MEK5 = mutant MEKK2 PB1-MEK5 binding signal retest – biochemical, single concentration, multiplex bead flow cytometry, confirmation; shares compounds with MEKK3 PB1 HTS; AID 1893, 2009; Alexa488-MEK5 binding to MEKK2 mutant; percent response, % at 10 µM; 5,900 compounds, 2% hits; in the data active = percent response mostly above about 71%, no sharp cut-off; inactive = mostly below about 38%;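 note: higher means compound restores mutant binding toward wildtype level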
MEKK3 confirm = MEKK3 wild-type PB1 binding to MEK5, inhibitors, confirmation, biochemical, bead multiplex flow cytometry, single concentration, wildtype; shares compounds with MEKK3 PB1 HTS; Alexa488-MEK5 binding to MEKK3; hits give low values; binding response (% of control), % at 10 µM; 5,900 compounds, 1.8% hits;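 active = binding response below 72% of control, or above a set upper limit, though filed actives all read lower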;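 note: 100% = DMSO only wells and 0% = binding blocked by excess unlabeled MEK5; lower values mean stronger disruption of MEK5 binding to MEKK3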
Numbers without * were called inactive; / = not tested or not shown; ! = repeats disagree; [ ] = dose if it differs, or a comment. Sampled rows, rich in hits. Any-hit rate of the full collection: about 2.9%.

SMILES | MEKK2mut PB1 HTS | MEKK3 PB1 HTS | UBC13 polyUb | MEKK2 WT-MEK5 | Apaf-1 inh | MEKK2wt confirm | MEKK2mut-MEK5 | MEKK3 confirm
CCn1c(COc2ccc(=O)n(-c3ccccc3)n2)n[nH]c1=S | 4.0 | 129.0* | 3.5 | 117.0 | -15.9 | 89.0 | -8.0 | 94.0
COc1ccc(C2=NN(S(C)(=O)=O)C(c3ccc4nccnc4c3)C2)cc1 (stereo not given) | -3.0 | 1.0*[inhibitor] | -0.4 | / | -3.1 | 98.0 | 1.0 | 99.0
CCn1c(CN2CCN(C(c3ccccc3)c3ccccc3)CC2)nc2c1c(=O)n(C)c(=O)n2C | -5.0 | 95.0 | 26.8 | 96.0 | 19.5 | / | / | /
CCC(=O)C(C#N)(c1ccc(OC)c(OC)c1)C(C)C (stereo not given) | / | / | 7.4 | / | 6.2 | / | / | /
CC(C)(C)NC(=O)NC(=O)CN1CCN(C(c2ccccc2)c2ccccc2)CC1 | 7.0 | 157.0* | -22.3 | 144.0 | 11.1 | 100.0 | 1.0 | 100.0
CC(C)c1cc(C(=O)Nc2cc(Cl)ccc2O)no1 | -28.0 | 8.0*[inhibitor] | 3.7 | 13.0*[inhibitor] | -1.6 | 105.0 | 5.0 | 110.0
Cc1ccc(N(C(=O)CS(=O)CC(=O)Nc2ccc(F)cc2)C(C(=O)NC2CCCCC2)c2ccco2)cc1 (stereo not given) | 0.0 | 132.0* | -10.2 | 105.0 | 24.9 | 99.0 | 7.0 | 102.0
CCCOc1ccc2c(c1)C(=NN=C(N)N)c1cc(OCCC)ccc1-2 | 32.0* | 99.0 | 44.8 | 191.0* | 25.8 | 249.0* | 88.0* | 111.0
O=C(O)c1ccc2c(c1)C1C=CCC1C(c1cc3c(cc1Br)OCO3)N2 (stereo not given) | -6.0 | 100.0 | -18.0 | 98.0 | 20.8 | / | / | /
C=C(C)Cn1c(SCC)nc2ccccc2c1=O | 4.0 | 103.0 | 0.8 | 106.0 | 8.1 | / | / | /
CN(C)CCN(C(=O)c1ccc(S(=O)(=O)N(C)c2ccccc2)cc1)c1nc2cc3c(cc2s1)OCO3 | 17.0 | 104.0 | 2.3 | 126.0 | 16.8 | / | / | /
CCN(C(=O)COC(=O)c1cnc(C)cn1)C1CCCCC1 | -17.0 | 1.0*[inhibitor] | -5.1 | 2.0*[inhibitor] | -14.1 | 99.0 | -5.0 | 99.0
COC(=O)N/N=C/c1cc(C)n(-c2ccccc2)c1C | -4.0 | 1.0*[inhibitor] | -1.6 | 1.0*[inhibitor] | -11.2 | 101.0 | 0.0 | 100.0
COC(=O)c1[nH]c2cc(OC)ccc2c1NC(=O)CCN1CCSCC1 | 7.0 | 124.0* | -6.3 | 125.0 | 8.1 | 98.0 | 2.0 | 100.0
CCOc1ccc(C(=O)Nc2ccc(NC(=O)c3ccccc3)cc2)cc1Br | 5.0 | 100.0 | -3.2 | 103.0 | -12.5 | / | / | /
Cc1ccc(S(=O)(=O)Oc2cccc(/C=N/n3cnnc3)c2)cc1 | -1.0 | 102.0 | 3.4 | 101.0 | -1.6 | / | / | /
OCc1cc(C(O)CNCCCCCCOCCCCc2ccccc2)ccc1O (stereo not given) | 9.0 | 112.0 | 22.5 | 144.0*! | 41.5*! | 120.0 | 2.0 | 103.0
CN(C)C(CNC(=O)c1ccccc1OCc1ccc(Cl)cc1)c1ccco1 (stereo not given) | / | / | 1.4 | / | 7.9 | / | / | /
N#CC1=C(N)Oc2n[nH]c(-c3ccccc3)c2C1c1cccnc1 (stereo not given) | -4.0 | 97.0 | -11.3 | 96.0 | 2.2 | / | / | /
NNc1nc2ccc(F)cc2s1 | -2.0 | 94.0 | 8.1 | 92.0 | 8.7 | / | / | /
O=C(NC1CCCC1)C1CCN(C(=O)c2ccc(Cl)cc2)CC1 | 6.0 | 103.0 | 1.6 | 104.0 | 1.5 | / | / | /
O=C(CSc1nc(-c2ccccc2)c(-c2ccccc2)[nH]1)Nc1ccc2c(c1)OCO2 | 1.0 | 146.0* | 10.6 | 113.0 | 23.7 | 95.0 | -3.0 | 104.0
Cc1ccc(C)c(C(=O)COC(=O)Cn2c(C)csc2=O)c1 | 3.0 | 95.0 | 2.7 | 97.0 | 2.4 | / | / | /
Cc1ccc(NC(NC(=O)c2ccccc2[N+](=O)[O-])C(Cl)(Cl)Cl)cc1 (stereo not given) | 0.0 | 133.0* | -0.6 | 109.0 | 1.8 | 98.0 | 3.0 | 99.0
Cc1cc(C)nc(NNC(=O)c2ccccc2O)n1 | 1.0 | 129.0* | 10.7 | 111.0 | 3.6 | 104.0 | 3.0 | 103.0
SMILES | MEKK2mut PB1 HTS | MEKK3 PB1 HTS | UBC13 polyUb | MEKK2 WT-MEK5 | Apaf-1 inh | MEKK2wt confirm | MEKK2mut-MEK5 | MEKK3 confirm
CCOc1ncccc1C(=O)N=C1SCCN1C(=O)c1cccnc1OCC | 7.0 | 158.0* | 5.1 | 140.0 | -5.9 | 103.0 | 0.0 | 108.0
Cc1cc(C)cc(NC(=O)[C@@H](NC(=O)c2ccco2)C(C)C)c1 | 10.0 | 106.0 | 8.5 | 104.0 | 3.1 | / | / | /
Cc1cccc(NC(=O)c2ccc(OCC3CCCO3)cc2)c1C (stereo not given) | -1.0 | 99.0 | 5.5 | 100.0 | -1.7 | / | / | /
Fc1ccc(CNC(=S)Nc2cccc(C(F)(F)F)c2)cc1 | 1.0 | 100.0 | 0.4 | 106.0 | -0.9 | / | / | /
CCc1ccc(C(=O)COC(=O)c2cccnc2Cl)cc1 | -16.0 | 72.0*[inhibitor] | 9.2 | 74.0 | 5.9 | 100.0 | -3.0 | 103.0
Cc1ccc(NC(=O)CCC(=O)OCC(=O)c2ccc(Oc3ccc([N+](=O)[O-])cc3)cc2)cc1C | / | / | -5.0 | / | 12.1 | / | / | /
COc1ccc(CNC(=O)CN2C(=O)CSc3ccc(S(=O)(=O)N4CCOCC4)cc32)c(OC)c1 | -1.0 | 101.0 | -0.5 | 101.0 | 3.7 | / | / | /
CCOc1ncccc1C(=O)N=c1sccn1C | -1.0 | 102.0 | -10.5 | 103.0 | -3.0 | / | / | /
Brc1ccc(-c2nc3ncccn3c2NC2CCCCC2)o1 | 8.0 | 129.0* | 1.6 | 123.0 | 14.7 | 101.0 | 4.0 | 102.0
O=C(Nc1cccc(F)c1)C1CCCN(S(=O)(=O)c2cnc[nH]2)C1 (stereo not given) | 0.0 | 101.0 | 1.1 | 100.0 | -6.6 | / | / | /
Brc1cc2c(cc1C1Nc3ccccc3C3C=CCC31)OCO2 (stereo not given) | -2.0 | 67.0*[inhibitor] | -12.2 | 98.0 | 5.8 | 98.0 | -2.0 | 103.0
CCCNC(=S)N1CC2(C)CN(C(=O)C(=O)OCC)CC(C)(C1)C2=O | -5.0 | 102.0 | 3.0 | 99.0 | -14.9 | / | / | /
COc1cc(O)c2c(c1)OC(C)(C)CC2=O | 7.0 | 122.0* | 9.3 | 116.0 | -0.7 | 100.0 | 0.0 | 103.0
C/C(=N\Nc1nc2ccccc2[nH]1)c1cc2ccccc2o1 | 6.0 | 137.0* | 3.8 | 140.0* | 15.1 | 127.0 | 10.0 | 99.0
